Laboratory results published in ChEMBL document CHEMBL1136257, “New highly active taxoids from 9beta-dihydrobaccatin-9,10-acetals. Part 3” (Bioorg Med Chem Lett, 2003).
Values after ≈ are worked out from the molar mass of the structure shown.

Legend:
[1] = Solubility in water using UV assay; type: physicochemical
[2] = system: PC-12; experiment: Cytotoxic activity against human lung cancer PC-12 cell line
[3] = system: PC-6; experiment: Cytotoxic activity against human lung cancer PC-6 cell line; type: functional
How it was run: (§1)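 Growth inhibition (IC50) of mouse leukemia P388 and human lung cancer PC-6 and PC-12 cells after 72 h continuous exposure to compound; IC50 taken as the concentration giving 50% growth inhibition.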

[4] = system: P388; experiment: Cytotoxic activity against mouse leukemia P388 cell line; type: functional; how it was run: as §1
[5] = Solubility of compound in JP1 at pH 1.2 using UV assay; type: physicochemical; settings: JP1, pH 1.2
[6] = Solubility of compound in JP2 at pH 6.8 using UV assay; type: physicochemical; settings: JP2, pH 6.8
[7] = system: Mus musculus; experiment: Mean tumor weight was determined in mice inoculated with B16 melanoma BL6 cells sc at a dose 8 mg/kg po [IR (%) = (1-TWt/TWc)*100]; type: functional
How it was run: (§2)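 C57BL/6 mice (six per group) received subcutaneous B16 melanoma BL6 cells on day 0 and a single iv or oral dose on day 4. Tumors were excised and weighed on day 15. Inhibition rate IR (%) = (1 − mean treated tumor weight/mean control tumor weight) × 100.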

[8] = system: Mus musculus; experiment: Mortality was determined in mice inoculated with B16 melanoma BL6 cells sc at a dose 18 mg/kg by peroral administration; 0/6; type: functional; settings: route oral
[9] = system: Mus musculus; experiment: Mortality was determined in mice inoculated with B16 melanoma BL6 cells sc at a dose 27 mg/kg by peroral administration; 0/6; type: functional; settings: route oral
[10] = system: Mus musculus; experiment: Maximum rate of body weight loss was determined in mice inoculated with B16 melanoma BL6 cells sc at a dose 18 mg/kg by intravenous administration; type: functional
How it was run: (§3)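 On day 0, B16 melanoma BL6 cells (cultured line) were implanted subcutaneously into C57BL/6 mice, six per group. A single iv or oral dose was given on day 4, and body weight was followed. BWLmax (%) is the maximum rate of body weight loss; a value below 0 means no loss.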

[11] = system: Mus musculus; experiment: Maximum rate of body weight loss was determined in mice inoculated with B16 melanoma BL6 cells sc at a dose 27 mg/kg by peroral administration; type: functional; settings: route oral; how it was run: as §3
[12] = system: Mus musculus; experiment: Mortality was determined in mice inoculated with B16 melanoma BL6 cells sc at a dose 12 mg/kg by peroral administration; 0/6; type: functional; settings: route oral
[13] = system: Mus musculus; experiment: Mean tumor weight was determined in mice inoculated with B16 melanoma BL6 cells sc at a dose 8 mg/kg iv [IR (%) = (1-TWt/TWc)*100]; type: functional; how it was run: as §2
[14] = system: Mus musculus; experiment: Mortality was determined in mice inoculated with B16 melanoma BL6 cells sc at a dose 5.3 mg/kg by intravenous administration; 0/6; type: functional
[15] = system: Mus musculus; experiment: Mean tumor weight was determined in mice inoculated with B16 melanoma BL6 cells sc at a dose 5.3 mg/kg iv [IR (%) = (1-TWt/TWc)*100]; type: functional; how it was run: as §2
[16] = system: Mus musculus; experiment: Mortality was determined in mice inoculated with B16 melanoma BL6 cells sc at a dose 8 mg/kg by peroral administration; 0/6; type: functional; settings: route oral
[17] = system: Mus musculus; experiment: Mean tumor weight was determined in mice inoculated with B16 melanoma BL6 cells sc at a dose 12 mg/kg po [IR (%) = (1-TWt/TWc)*100]; type: functional; how it was run: as §2
[18] = system: Mus musculus; experiment: Mean tumor weight was determined in mice inoculated with B16 melanoma BL6 cells sc at a dose 12 mg/kg iv [IR (%) = (1-TWt/TWc)*100]; type: functional; how it was run: as §2
[19] = system: Mus musculus; experiment: Maximum rate of body weight loss was determined in mice inoculated with B16 melanoma BL6 cells sc at a dose 8 mg/kg by intravenous administration; type: functional; how it was run: as §3
[20] = system: Mus musculus; experiment: Mortality was determined in mice inoculated with B16 melanoma BL6 cells sc at a dose 18 mg/kg by intravenous administration; 0/6; type: functional
[21] = system: Mus musculus; experiment: Mean tumor weight was determined in mice inoculated with B16 melanoma BL6 cells sc at a dose 27 mg/kg po [IR (%) = (1-TWt/TWc)*100]; type: functional; how it was run: as §2
[22] = system: Mus musculus; experiment: Mortality was determined in mice inoculated with B16 melanoma BL6 cells sc at a dose 8 mg/kg by intravenous administration; 0/6; type: functional
[23] = system: Mus musculus; experiment: Maximum rate of body weight loss was determined in mice inoculated with B16 melanoma BL6 cells sc at a dose 12 mg/kg by intravenous administration; type: functional; how it was run: as §3
[24] = system: Mus musculus; experiment: Maximum rate of body weight loss was determined in mice inoculated with B16 melanoma BL6 cells sc at a dose 12 mg/kg by peroral administration; type: functional; settings: route oral; how it was run: as §3
[25] = system: Mus musculus; experiment: Maximum rate of body weight loss was determined in mice inoculated with B16 melanoma BL6 cells sc at a dose 5.3 mg/kg by intravenous administration; type: functional; how it was run: as §3
[26] = system: Mus musculus; experiment: Maximum rate of body weight loss was determined in mice inoculated with B16 melanoma BL6 cells sc at a dose 18 mg/kg by peroral administration; type: functional; settings: route oral; how it was run: as §3
[27] = system: Mus musculus; experiment: Mean tumor weight was determined in mice inoculated with B16 melanoma BL6 cells sc at a dose 18 mg/kg iv [IR (%) = (1-TWt/TWc)*100]; type: functional; how it was run: as §2
[28] = system: Mus musculus; experiment: Maximum rate of body weight loss was determined in mice inoculated with B16 melanoma BL6 cells sc at a dose 8 mg/kg by peroral administration; type: functional; settings: route oral; how it was run: as §3
[29] = system: Mus musculus; experiment: Mean tumor weight was determined in mice inoculated with B16 melanoma BL6 cells sc at a dose 18 mg/kg po [IR (%) = (1-TWt/TWc)*100]; type: functional; how it was run: as §2
[30] = system: Mus musculus; experiment: Mortality was determined in mice inoculated with B16 melanoma BL6 cells sc at a dose 12 mg/kg by intravenous administration; 0/6; type: functional
[31] = system: Mus musculus; experiment: Mortality rate in mice inoculated with B16 melanoma BL6 cells sc at a dose 12 mg/kg by intravenous administration; 0/6; type: functional
[32] = system: Mus musculus; experiment: Mortality rate in mice inoculated with B16 melanoma BL6 cells sc at a dose 8 mg/kg by peroral administration; 0/6; type: functional; settings: route oral
[33] = system: Mus musculus; experiment: Mortality was determined in mice inoculated with B16 melanoma BL6 cells sc at a dose 18 mg/kg by peroral administration; 2/6; type: functional; settings: route oral
[34] = system: Mus musculus; experiment: Mortality rate in mice inoculated with B16 melanoma BL6 cells sc at a dose 18 mg/kg by intravenous administration; 0/6; type: functional
[35] = system: Mus musculus; experiment: Mean tumor weight was determined in mice inoculated with B16 melanoma BL6 cells sc at a dose 40.5 mg/kg po [IR (%) = (1-TWt/TWc)*100]; type: functional; how it was run: as §2
[36] = system: Mus musculus; experiment: Mortality was determined in mice inoculated with B16 melanoma BL6 cells sc at a dose 40.5 mg/kg by peroral administration; 0/6; type: functional; settings: route oral
[37] = system: Mus musculus; experiment: Maximum rate of body weight loss was determined in mice inoculated with B16 melanoma BL6 cells sc at a dose 40.5 mg/kg by peroral administration; type: functional; settings: route oral; how it was run: as §3
[38] = system: Mus musculus; experiment: Mean tumor weight was determined in mice inoculated with B16 melanoma BL6 cells sc at a dose 27 mg/kg iv [IR (%) = (1-TWt/TWc)*100]; type: functional; how it was run: as §2
[39] = system: Mus musculus; experiment: Mortality was determined in mice inoculated with B16 melanoma BL6 cells sc at a dose 27 mg/kg by intravenous administration; 0/6; type: functional
[40] = system: Mus musculus; experiment: Maximum rate of body weight loss was determined in mice inoculated with B16 melanoma BL6 cells sc at a dose 27 mg/kg by intravenous administration; type: functional; how it was run: as §3

Structure (SMILES)	solubility [1] [µg/mL]	GI50 [2] [ng/mL]	GI50 [3] [ng/mL]	GI50 [4] [ng/mL]	solubility [5] [µg/mL]	solubility [6] [µg/mL]	IR [7] [%]	Mortality [8]	Mortality [9]	BWLmax [10] [%]	BWLmax [11] [%]	Mortality [12]	IR [13] [%]	IR [17] [%]	IR [18] [%]	BWLmax [19] [%]	BWLmax [23] [%]	BWLmax [24] [%]	BWLmax [26] [%]	IR [29] [%]	also measured
CC(=O)O[C@@]12CO[C@@H]1CC[C@@]1(C)[C@@H]3O[C@H](CN4CCOCC4)O[C@@H]3C3=C(C)[C@@H](OC(=O)[C@](C)(O)[C@@H](NC(=O)OC(C)(C)C)c4ccccc4)C[C@@](O)([C@@H](OC(=O)c4ccccc4)[C@@H]12)C3(C)C	< 4	0.07 (≈ 7.62e-05 µM)	0.47 (≈ 0.000511 µM)	0.02 (≈ 2.18e-05 µM)	350 (≈ 381 µM)	< 4	–	–	–	–	–	–	–	–	–	–	–	–	–	–	–
CC(=O)O[C@@]12CO[C@@H]1CC[C@@]1(C)[C@@H]3O[C@H](CN4CCOCC4)O[C@@H]3C3=C(C)[C@@H](OC(=O)[C@H](O)[C@@H](NC(=O)OC(C)(C)C)c4ccccn4)C[C@@](O)([C@@H](OC(=O)c4ccccc4)[C@@H]12)C3(C)C	14 (≈ 15.5 µM)	0.21 (≈ 0.000232 µM)	0.39 (≈ 0.00043 µM)	0.18 (≈ 0.000199 µM)	1700 (≈ 1880 µM)	11 (≈ 12.1 µM)	27.2	0	0	3.7	4.5	0	87.2	84.9	94.4	<0	<0	<0	0.3	93.3	Mortality [14]: 0; IR [15]: 62.4%; Mortality [16]: 0; Mortality [20]: 0; IR [21]: 97.3%; Mortality [22]: 0; BWLmax [25]: <0%; IR [27]: 95.6%; BWLmax [28]: <0%; Mortality [30]: 0
CC(=O)O[C@@]12CO[C@@H]1CC[C@@]1(C)[C@@H]3O[C@H](CN4CCOCC4)O[C@@H]3C3=C(C)[C@@H](OC(=O)[C@](C)(O)[C@@H](NC(=O)OC(C)(C)C)c4ccccn4)C[C@@](O)([C@@H](OC(=O)c4ccccc4)[C@@H]12)C3(C)C	6 (≈ 6.52 µM)	0.06 (≈ 6.52e-05 µM)	0.11 (≈ 0.00012 µM)	0.12 (≈ 0.00013 µM)	1800 (≈ 1960 µM)	5 (≈ 5.43 µM)	42.2	–	–	–	–	0	–	92.2	96.4	–	13.5	<0	18.1	98	Mortality [31]: 0; Mortality [32]: 0; Mortality [33]: 2; BWLmax [28]: <0%; Mortality [34]: 0
CC(=O)O[C@@]12CO[C@@H]1CC[C@@]1(C)[C@@H]3O[C@H](CN4CCOCC4)O[C@@H]3C3=C(C)[C@@H](OC(=O)[C@](C)(O)[C@@H](NC(=O)c4ccccc4)c4ccccn4)C[C@@](O)([C@@H](OC(=O)c4ccccc4)[C@@H]12)C3(C)C	< 4	0.57 (≈ 0.000617 µM)	0.45 (≈ 0.000487 µM)	0.19 (≈ 0.000206 µM)	> 1800	< 4	–	0	0	<0	<0	0	61.3	23.4	75.4	<0	<0	<0	<0	59.7	IR [35]: 96.9%; Mortality [36]: 0; BWLmax [37]: 4.1%; Mortality [20]: 0; IR [21]: 91.3%; Mortality [22]: 0; IR [38]: 95.8%; Mortality [39]: 0; BWLmax [40]: 2.4%; IR [27]: 89.8%; Mortality [30]: 0
CC(=O)O[C@@]12CO[C@@H]1CC[C@@]1(C)[C@@H]3O[C@H](CN4CCOCC4)O[C@@H]3C3=C(C)[C@@H](OC(=O)[C@H](O)[C@@H](NC(=O)OC(C)(C)C)c4ccccc4)C[C@@](O)([C@@H](OC(=O)c4ccccc4)[C@@H]12)C3(C)C	< 4	0.02 (≈ 2.21e-05 µM)	0.38 (≈ 0.00042 µM)	0.02 (≈ 2.21e-05 µM)	1200 (≈ 1330 µM)	< 4	–	–	–	–	–	–	–	–	–	–	–	–	–	–	–
CC(=O)O[C@H]1C(=O)[C@@]2(C)[C@H]([C@H](OC(=O)c3ccccc3)[C@]3(O)C[C@H](OC(=O)[C@H](O)[C@@H](NC(=O)c4ccccc4)c4ccccc4)C(C)=C1C3(C)C)[C@]1(OC(C)=O)CO[C@@H]1C[C@@H]2O [PACLITAXEL]	–	539 (≈ 0.631 µM)	1.27 (≈ 0.00149 µM)	2.93 (≈ 0.00343 µM)	–	–	–	–	–	–	–	–	–	–	–	–	–	–	–	–	–
